{"source": "ChEMBL document CHEMBL1153516", "about": "“Influence of the side chain next to C-terminal benzimidazole in opioid pseudopeptides containing the Dmt-Tic pharmacophore” (J Med Chem, 2009)", "target": "Delta-type opioid receptor (Mus musculus, UniProt P32300)", "sequence (P32300 whole entry)": "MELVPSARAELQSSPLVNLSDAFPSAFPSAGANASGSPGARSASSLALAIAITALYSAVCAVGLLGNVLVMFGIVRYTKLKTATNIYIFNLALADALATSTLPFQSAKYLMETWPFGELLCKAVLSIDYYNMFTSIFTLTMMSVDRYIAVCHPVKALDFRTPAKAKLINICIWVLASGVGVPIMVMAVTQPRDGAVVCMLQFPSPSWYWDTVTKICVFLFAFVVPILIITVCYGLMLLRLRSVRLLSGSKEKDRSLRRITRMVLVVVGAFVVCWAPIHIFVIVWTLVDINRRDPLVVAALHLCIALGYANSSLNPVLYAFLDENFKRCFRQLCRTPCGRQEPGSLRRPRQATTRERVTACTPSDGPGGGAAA", "assay": "Antagonist activity against delta opioid receptor in mouse vas deferens assessed as effect on deltorphin 2-induced contraction", "assay_type": "functional, tissue-based", "conditions": "read-out: pA2 (converted)", "procedure,_shortened": "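pA2 was measured against the δ agonist deltorphin II in mouse vas deferens and determined by the Kosterlitz and Watt method.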", "note": "Non-standard residues stand in square brackets, D forms with d. Residues, ends and D or L forms follow the SMILES beside them. Dmt = Cc1cc(O)cc(C)c1C[C@H](N)C(=O)O; Tic = O=C(O)[C@@H]1Cc2ccccc2CN1"}
{"smiles": "Cc1cc(O)cc(C)c1C[C@H](N)C(=O)N1Cc2ccccc2C[C@H]1C(=O)N[C@@H](Cc1ccccc1)C(=O)N[C@@H](Cc1ccccc1)C(=O)O", "note": "(H-[Dmt][Tic]FF-OH)", "values": [{"measurement": "Kb", "value": 0.2, "unit": "nM"}]}
